{"data": "Measurements gathered from unrelated publications", "target": "Mitogen-activated protein kinase kinase kinase 20 (MAP3K20, Homo sapiens, UniProt Q9NYL2)"}
{"Compound": "Cn1cc(-c2cccc(N3CCc4c(sc5c4CC(C)(C)C5)C3=O)c2CO)cc(Nc2ccncn2)c1=O", "test": "enzyme activity, inhibitor", "setting": "1 µM", "endpoint": "inhibition", "value": "-1%"}
{"Compound": "COc1ncccc1-c1cnn2ccc(N3CCN(C(=O)OC(C)C)CC3)nc12", "test": "binding, competition with immobilised ligand", "setting": "1 µM", "endpoint": "remaining binding", "value": "78%"}
{"Compound": "Cc1nn(C)cc1-c1nc2c(N3CCN(Cc4ccc(Cl)cc4)CC3)c(Cl)cnc2[nH]1", "test": "binding, competition with immobilised ligand", "setting": "1 µM", "endpoint": "remaining binding", "value": "71%"}
{"Compound": "Cc1ccc(C(=O)Nc2ccc(CN3CCN(C)CC3)c(C(F)(F)F)c2)cc1C#Cc1cnc2cccnn12", "test": "thermal stability, DSF", "setting": "10 µM", "endpoint": "ΔTm", "value": "15 °C"}
{"Compound": "CC(C)(C)c1cc(C=C(C#N)C#N)cc(Br)c1O", "test": "enzyme activity, inhibitor", "setting": "0.5 µM", "endpoint": "remaining activity", "value": "91.2%"}
{"Compound": "Cn1cc(-c2cc(F)cc(N3CCn4c(cc5c4CCCC5)C3=O)c2CO)cc(Nc2ccc(N3CCN(C4COC4)CC3)cn2)c1=O", "test": "enzyme activity, inhibitor", "setting": "0.1 µM", "endpoint": "inhibition", "value": "-3%"}
{"Compound": "Cn1cncc1[C@](O)(COc1ccc(C#N)cc1-c1ccc(OC(F)(F)F)cc1)c1ccc(C#N)cc1", "test": "cell-free assay, competition with immobilised ligand", "setting": "1 µM", "endpoint": "remaining binding", "value": "100%"}
{"Compound": "Nc1ncc(-c2nc(N3CCOCC3)nc(N3CCOCC3)n2)c(C(F)F)n1", "test": "binding, competition with immobilised ligand", "setting": "10 µM", "endpoint": "remaining binding", "value": "80%"}
{"Compound": "COc1cc(Nc2ncc(F)c(Nc3ccc4c(n3)NC(=O)C(C)(C)O4)n2)cc(OC)c1OC", "test": "binding", "setting": "10 µM", "endpoint": "inhibition", "value": "44%"}
{"Compound": "O=c1[nH]c2ccccc2n1C1CCN(Cc2ccc(-c3[nH]c4cc5ncnc5cc4nc3-c3ccccc3)cc2)CC1", "test": "cell-free assay", "setting": "0.5 µM", "endpoint": "remaining signal", "value": "106%"}
